# Measured values collected from several papers.
# Compare with care: the assays were run in different laboratories.
# Effect on: cell growth or viability
SMILES,cell line,technique,concentration,time,endpoint,result
C=C(NC(=O)C(=C)NC(=O)c1csc(C2=N[C@@H]3c4csc(n4)[C@H]4NC(=O)c5csc(n5)[C@H]([C@](C)(O)[C@@H](C)O)NC(=O)[C@H]5CSC(=N5)/C(=C/C)NC(=O)[C@H]([C@@H](C)O)NC(=O)c5csc(n5)[C@]3(CC2)NC(=O)[C@H](C)NC(=O)C(=C)NC(=O)[C@H](C)NC(=O)[C@H]([C@@H](C)CC)N[C@@H]2C=Cc3c([C@H](C)O)cc(nc3[C@H]2O)C(=O)O[C@@H]4C)n1)C(N)=O,Calu-1,,,,EC50,3200 nM
CCCCCCCCCCCCCCCCCCOc1cccc(CC(=O)OCC[N+]2(C)CCCCC2)c1,NCI-H226,SRB,10 µM,,inhibition,10.8%
CN(C)CCNC(=O)c1ccc(-c2nc3ccc4[nH]ncc4c3c3c2CCCC3)c(F)c1,ML-2,,,72 h,GI50,243 nM
O=C(NO)c1ccc(Cn2cnc3c(Nc4ccc(Cl)cc4)ncnc32)cc1,U-937,MTT,,72 h,IC50,7910 nM
Cc1n[nH]c2ccc3nc(-c4ccc(C(=O)NCCN(C)C)cc4F)c4c(c3c12)CCCC4,U-937,,,72 h,GI50,183 nM
O=C(NO)c1ccc(Cn2cnc3c(Nc4ccc(F)c(Cl)c4)ncnc32)cc1,U-937,MTT,,72 h,IC50,2940 nM
CN(C)CCNC(=O)c1ccc(-c2nc3ccc4[nH]ncc4c3c3c2CCCCC3)cc1,U-937,,,72 h,GI50,1480 nM
COc1cccc2c1C(=O)c1c(O)c3c(c(O)c1C2=O)C[C@@](O)(C(=O)CO)C[C@@H]3O[C@H]1C[C@H](N)[C@H](O)[C@H](C)O1,HuCC-A1,MTT,,75 h,IC50,840 nM
CCCCCCCCCCCCCCCCCCOc1ccccc1CC(=O)OCC[N+]1(C)CCCC1,NCI-H226,SRB,10 µM,,inhibition,86.6%
CN1C(=O)C(=O)c2cc3c(c4c2c1cc1ccccc14)OCO3,HuCC-A1,MTT,,75 h,IC50,44400 nM
CN1CCC(NC2CCc3[nH]c4c(C(N)=O)ccc(-c5ccccc5Cl)c4c3C2)CC1 (stereo not shown),MINO,,,96 h,IC50,27.3 nM
Cc1n[nH]c2ccc3nc(-c4ccc(C(=O)NCCN(C)C)cc4F)c4c(c3c12)CCCCC4,U-937,,,72 h,GI50,1640 nM
CCCCCCCCCCCCCCCCCCOc1ccccc1CC(=O)OCCC[N+](C)(C)C,NCI-H226,SRB,10 µM,,inhibition,22%
C=C[C@]1(C)C=C2CC[C@H]3C(C)(C)CCC[C@]3(C)[C@H]2CC1,HuCC-A1,MTT,,75 h,IC50,108000 nM
CCCCCCCCCCCCCCCCCCOc1ccc(CC(=O)OCC[N+](C)(C)C)cc1,NCI-H226,SRB,10 µM,,inhibition,4.87%
CN(C)CCNC(=O)c1ccc(-c2nc3ccc4[nH]ncc4c3c3c2CCCC3)cc1,U-937,,,72 h,GI50,658 nM
CCCCCCCCCCCCCCCCCCOc1ccccc1CC(=O)OCC[N+](CC)(CC)CC,NCI-H226,SRB,10 µM,,inhibition,46.3%
O=C(NO)c1ccc(Cn2cnc3c(Nc4ccc(Br)cc4F)ncnc32)cc1,U-937,MTT,,72 h,IC50,2160 nM
CCc1nc(C(N)=O)c(Nc2ccc(N3CCC(N4CCN(C)CC4)CC3)c(OC)c2)nc1NC1CCOCC1,ML-2,,,72 h,GI50,902 nM
Nc1ccccc1NC(=O)c1ccc(Cn2cnc3c(Nc4ccc(Br)cc4F)ncnc32)cc1,U-937,MTT,,72 h,IC50,1370 nM
COc1cccc2c1C(=O)c1c(O)c3c(c(O)c1C2=O)C[C@@](O)(C(=O)CO)C[C@@H]3O[C@H]1C[C@H](N)[C@H](O)[C@H](C)O1,HuCC-A1,MTT,,,IC50,861 nM
Cc1nc(Nc2ncc(C(=O)Nc3c(C)cccc3Cl)s2)cc(N2CC[C@H](O)C2)n1,SU-DHL-8,ATP luminescence,,72 h,IC50,> 10000 nM
CCCCCCCCCCCCCCCCCCOc1cccc(CC(=O)OCC[N+]2(C)CCOCC2)c1,NCI-H226,SRB,10 µM,,inhibition,6.29%
COc1cccc2c1C(=O)c1c(O)c3c(c(O)c1C2=O)C[C@@](O)(C(=O)CO)C[C@@H]3O[C@H]1C[C@H](N)[C@H](O)[C@H](C)O1,MINO,,,96 h,IC50,11.7 nM
Cc1n[nH]c2ccc3nc(-c4ccc(C(=O)NCCN(C)C)cc4)c4c(c3c12)CCCCC4,U-937,,,72 h,GI50,5920 nM
CCCCCCCCCCCCCCCCCCOc1ccccc1CC(=O)OCC[N+]1(C)CCOCC1,NCI-H226,SRB,10 µM,,inhibition,50.2%
CN(C)CCNC(=O)c1ccc(-c2nc3ccc4[nH]ncc4c3c3c2CCCCC3)c(F)c1,U-937,,,72 h,GI50,1160 nM
CCCCCCCCCCCCCCCCCCOc1cccc(CC(=O)OCC[N+](C)(C)C)c1,NCI-H226,SRB,10 µM,,inhibition,5.79%
